Rce1 inhib: blocks yeast Ras-converting enzyme; yeast membranes, quenched prenylated peptide cleavage fluorescence; Q03530; calls only; 0.27% of 290,000 active;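 active = fall in fluorescence gain of 50% or more versus controls, with final raw signal at or below 3038400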
MEKK2 mut-MEK5: signal of MEK5 binding to mutant human MEKK2 PB1 domain. AID 1530. bead flow cytometry, Alexa488-MEK5 binding to MEKK2 mutant. 0.35% of 290,000 active. percent response, % at 10 µM; in the data active = percent response above about 24%, passing the limit was not always enough
UCH37 inh: blocks the human deubiquitinase UCH37 | Q9Y5K5 | purified proteasome/UCH37, Ub-AMC cleavage fluorescence | inhibition, % (no concentration beside the values) | 0.33% of 330,000 active | AID 588478;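 active = mean inhibition over replicate wells above about 20%, limit read from the data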
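Material: Human UCH37 enzyme supplied as purified proteasome complex | Schedule: 30 min preincubation with enzyme, 25 min cleavage at room temperature | Detection: AMC fluorescence 355/460 nm | Measure: % inhibition of Ub-AMC cleavage fluorescence | Controls: Wells without proteasome as full block, compound-free enzyme plus substrate as uninhibited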
MEKK2 WT-MEK5: raises or lowers MEK5 binding to wildtype human MEKK2 PB1 domain; Q9Y2U5; bead flow cytometry, Alexa488-MEK5 binding to MEKK2 WT; actives lie on both sides; binding response (% of control), % at 10 µM; 1.1% of 290,000 active; in the data active = binding response below about 67% or above about 130%
MEKK3 PB1 HTS: MEKK3-MEK5 PB1 interaction, increase or decrease | Q99759 | bead-based flow cytometry, Alexa488-MEK5 binding to MEKK3; actives lie on both sides; 0 = blocked by unlabeled MEK5, 100 = vehicle | binding response (% of control), % at 10 µM | 1.4% of 290,000 active;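 active = binding response more than 3 SD above or below the average of its plate-row segment, actives on both sides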;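 note: Alexa488 bead fluorescence after subtracting the streptavidin-only scavenger bead signal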
Target sequence (Q99759 whole entry, looked up): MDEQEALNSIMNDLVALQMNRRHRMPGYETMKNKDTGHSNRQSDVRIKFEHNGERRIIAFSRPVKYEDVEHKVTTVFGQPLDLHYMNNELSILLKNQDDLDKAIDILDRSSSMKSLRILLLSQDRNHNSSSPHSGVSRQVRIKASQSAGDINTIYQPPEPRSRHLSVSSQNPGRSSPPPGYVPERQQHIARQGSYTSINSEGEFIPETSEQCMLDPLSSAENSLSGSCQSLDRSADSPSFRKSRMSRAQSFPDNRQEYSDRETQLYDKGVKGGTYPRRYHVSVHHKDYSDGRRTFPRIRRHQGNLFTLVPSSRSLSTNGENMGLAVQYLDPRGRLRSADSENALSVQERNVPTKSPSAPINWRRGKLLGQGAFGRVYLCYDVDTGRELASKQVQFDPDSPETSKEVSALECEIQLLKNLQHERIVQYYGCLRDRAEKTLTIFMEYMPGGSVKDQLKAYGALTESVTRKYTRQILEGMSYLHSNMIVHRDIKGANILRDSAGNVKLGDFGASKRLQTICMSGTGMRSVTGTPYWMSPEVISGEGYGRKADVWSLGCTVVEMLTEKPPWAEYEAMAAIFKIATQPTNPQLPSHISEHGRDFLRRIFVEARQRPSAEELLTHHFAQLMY
T cell HTS: T cell immune modulators affecting CD8 T cell-vesicle binding; AID 2052; 2C CD8+ T cell-vesicle binding, flow cytometry; stronger effect = lower value; 0.068% of 330,000 active; response (vesicle binding), % at 7 µM;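 active = response, share of CD8 T cells binding vesicles, and their 90th percentile fluorescence all below set limits, cut at about 80% in these data, passing the limit was not always enough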;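 note: values below 100% mean blocked vesicle binding to the CD8+ T cells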
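Read-out – percent CD8+ FL2 mean versus row control · System – murine 2C transgenic CD8+ T lymphocytes · Times – 1.5 h cell–vesicle binding at 37 °C, then 20 min icy labelling · Control set – naked vesicles low, QL9 vesicles with vehicle high · Detection – cytometric PE anti-B7-1 and Alexa647 anti-CD8 signals after 1% paraformaldehyde fixation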
MEKK2wt confirm: raises or lowers MEK5 binding to wildtype human MEKK2, retest; shares compounds with MEKK3 PB1 HTS; bead flow cytometry, Alexa488-MEK5 binding to MEKK2 WT; actives lie on both sides; binding response (% of control), % at 10 µM; 2.4% of 5,900 active; in the data active = binding response below about 16% or above about 210%; inactive = in between
MEKK2mut-MEK5: signal of MEK5 binding to mutant human MEKK2, retest. shares compounds with MEKK3 PB1 HTS. AID 1893. bead flow cytometry, Alexa488-MEK5 binding to MEKK2 mutant. percent response, % at 10 µM. 2% of 5,900 active; in the data active = percent response mostly above about 71%, no sharp cut-off; inactive = mostly below about 38%;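 note: higher means compound restores mutant binding toward wildtype level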
MEKK3 confirm: MEKK3-MEK5 PB1 inhibition, single concentration confirmation; shares compounds with MEKK3 PB1 HTS; bead flow cytometry, Alexa488-MEK5 binding to MEKK3; stronger effect = lower value; 1.8% of 5,900 active; binding response (% of control), % at 10 µM;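 active = binding response below 72% of control, or above a set upper limit, though filed actives all read lower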
Each line names hits and unclear results; the compound was inactive in the other large screens (follow-up assays come after a bar, where shown); ! = repeats disagree; [ ] = remark or other dose. The list is not random: actives were taken first. Their share in the collection is about 2.5%.

CCS(=O)(=O)c1ccc(N=Nc2ccc(O)c3ncccc23)c(OC)c1	MEKK3 PB1 HTS 131 (no result: T cell HTS) | MEKK2wt confirm inactive | MEKK2mut-MEK5 inactive | MEKK3 confirm inactive
CC(=NNC(=O)c1ccc(O)cc1)c1cccc(NC(=O)c2ccccc2C)c1	none (no result: Rce1 inhib, MEKK2 mut-MEK5, MEKK2 WT-MEK5, MEKK3 PB1 HTS, T cell HTS)
Cc1nc2ccccn2c1C(=O)Nc1ccc2c(c1)OCCO2	MEKK3 PB1 HTS 132.0 | MEKK2wt confirm inactive | MEKK2mut-MEK5 inactive | MEKK3 confirm inactive
CCc1nnc(SCC(=O)Nc2ccc3c(c2)OCO3)o1	none
O=C(Nc1nnc(N=Cc2ccco2)s1)c1ccc(F)cc1	none (no result: Rce1 inhib, MEKK2 mut-MEK5, MEKK2 WT-MEK5, MEKK3 PB1 HTS, T cell HTS)
COc1cc(CNCCc2c[nH]c3ccccc23)ccc1OCc1ccc(F)cc1	MEKK2 mut-MEK5 47.0, MEKK2 WT-MEK5 197.0 | MEKK2wt confirm inactive | MEKK2mut-MEK5 inactive | MEKK3 confirm inactive
O=C(CSc1nc2ccccc2[nH]1)NN=C/C=C/c1ccccc1[N+](=O)[O-]	none (no result: Rce1 inhib, MEKK2 mut-MEK5, MEKK2 WT-MEK5, MEKK3 PB1 HTS, T cell HTS)
COc1ccc(-c2cc(C3CCNCC3)[nH]n2)cc1	MEKK2 WT-MEK5 154 | MEKK2wt confirm inactive | MEKK2mut-MEK5 inactive | MEKK3 confirm inactive
Cc1cccc(-n2cc(CN3CCN(Cc4nccn4C)CC3)c(-c3cccc(F)c3)n2)c1	MEKK2 WT-MEK5 153 | MEKK2wt confirm inactive | MEKK2mut-MEK5 inactive | MEKK3 confirm inactive
COc1cc2c(cc1OC)CN(C(=O)c1ccco1)CC2	MEKK3 PB1 HTS 143.0 | MEKK2wt confirm inactive | MEKK2mut-MEK5 inactive | MEKK3 confirm inactive
N#C/C(=C\c1ccc(C#N)cc1)C(=O)N1CCCC1	MEKK3 PB1 HTS 71.0[inhibitor] | MEKK2wt confirm inactive | MEKK2mut-MEK5 inactive | MEKK3 confirm inactive
COc1ccc(CCNC(=S)Nc2ccc(C(C)C)cc2)cc1	MEKK3 PB1 HTS 134.0 | MEKK2wt confirm inactive | MEKK2mut-MEK5 inactive | MEKK3 confirm inactive
Cc1ccc(OCC(O)CN2C(=O)NC(C)(C)C2=O)cc1 (stereo not drawn)	MEKK3 PB1 HTS 73[inhibitor] | MEKK2wt confirm inactive | MEKK2mut-MEK5 inactive | MEKK3 confirm inactive
CC(NC(=O)Nc1ccc(F)cc1)C(c1cccs1)N1CCCC1 (stereo not drawn)	MEKK3 PB1 HTS 142 | MEKK2wt confirm inactive | MEKK2mut-MEK5 inactive | MEKK3 confirm inactive
CC(=O)Nc1sc(/C(C#N)=C/c2ccc(Cl)c(Cl)c2)nc1-c1ccc(C)cc1	MEKK2 mut-MEK5 104.0, MEKK2 WT-MEK5 25.0 (no result: Rce1 inhib, T cell HTS) | MEKK2wt confirm inactive | MEKK2mut-MEK5 inactive | MEKK3 confirm inactive
O=C(CN1CCOCC1)Nc1ccc(Oc2ccccc2)cc1	none
c1nc(NCC2(N3CCOCC3)CCCCC2)c2ccsc2n1	MEKK3 PB1 HTS 123 | MEKK2wt confirm inactive | MEKK2mut-MEK5 inactive | MEKK3 confirm inactive
Cc1ccsc1C(=O)Nc1ccc2c(c1)OCCO2	MEKK3 PB1 HTS 138.0 | MEKK2wt confirm inactive | MEKK2mut-MEK5 inactive | MEKK3 confirm inactive
O=C(NCCCN1CCCC1)c1ccc(Cn2c(=S)[nH]c3ccc(Br)cc3c2=O)cc1	MEKK2 WT-MEK5 144.0 | MEKK2wt confirm inactive | MEKK2mut-MEK5 inactive | MEKK3 confirm inactive
CCOCCCN1CN(Cc2ccccc2)CNC1=S	MEKK3 PB1 HTS 128.0 | MEKK2wt confirm inactive | MEKK2mut-MEK5 inactive | MEKK3 confirm inactive
CCOc1cc2[nH]c(=S)n(Cc3ccc(C(=O)NCCN(CC)CC)cc3)c(=O)c2cc1OCC	MEKK2 mut-MEK5 29.0 | MEKK2wt confirm inactive | MEKK2mut-MEK5 inactive | MEKK3 confirm inactive
C[C@@H](CN1C2=NC[C@H](Cc3ccccc3)N2C[C@H]1Cc1ccc(O)cc1)NC(=O)CCC1CCCCC1	MEKK2 WT-MEK5 146 | MEKK2wt confirm inactive | MEKK2mut-MEK5 inactive | MEKK3 confirm inactive
COc1ccc(C(CCNCc2ccc(OC)c(OC)c2)c2ccc(F)cc2)cc1 (stereo not drawn)	none
CC(=O)Nc1ccc(-c2cc(C(=O)O)c3ccccc3n2)cc1	MEKK2 WT-MEK5 61[inhibitor], MEKK3 PB1 HTS 58[inhibitor] (no result: Rce1 inhib) | MEKK2wt confirm inactive | MEKK2mut-MEK5 inactive | MEKK3 confirm inactive
O=c1c(-c2ccc(Br)cc2)coc2c(CN3CCCCC3)c(O)ccc12	none (no result: T cell HTS)
CCN1CCN(S(=O)(=O)c2cccc([N+](=O)[O-])c2)CC1	MEKK2 WT-MEK5 inconclusive, MEKK3 PB1 HTS inconclusive
O=C(Nc1ccccc1)c1cccc(N2CCCC2=O)c1	MEKK3 PB1 HTS 61.0[inhibitor] | MEKK2wt confirm inactive | MEKK2mut-MEK5 inactive | MEKK3 confirm inactive
COc1ccc(CCNC(=S)Nc2ccc(OC)cc2)cc1	none
NNC(=O)Cc1csc(-c2ccccc2)n1	none
NC(N)=N/N=C/c1ccc(OS(=O)(=O)c2ccccc2)cc1	MEKK2 WT-MEK5 146 (no result: UCH37 inh) | MEKK2wt confirm inactive | MEKK2mut-MEK5 inactive | MEKK3 confirm inactive
O=C(NN=Cc1ccccc1F)c1ccccc1OCc1ccccc1	none (no result: Rce1 inhib, MEKK2 mut-MEK5, MEKK2 WT-MEK5, MEKK3 PB1 HTS, T cell HTS)
CC(/C=C/c1ccco1)=NNC(=O)c1cccnc1	none (no result: Rce1 inhib, MEKK2 mut-MEK5, MEKK2 WT-MEK5, MEKK3 PB1 HTS, T cell HTS)
O=C(NC1CC1)c1sc2ccccc2c1Cl	none
O=C(Nc1ccccc1)N1CCCC(c2nc(-c3ccc(F)cc3)no2)C1 (stereo not drawn)	none
COC(=O)c1c(NC(=O)/C=C/c2ccco2)sc2c1CCC2	MEKK3 PB1 HTS 134 | MEKK2wt confirm inactive | MEKK2mut-MEK5 inactive | MEKK3 confirm inactive
